Experimental data: ChEMBL document CHEMBL1136290, “Concise synthesis and biological activities of 2alpha-alkyl- and 2alpha-(omega-hydroxyalkyl)-20-epi-1alpha,25-dihydroxyvitamin D3” (2003)

Columns and labels:
[1] = molecular target: T1, Vitamin D3 receptor (Bos taurus) (UniProt Q28037); assay: Binding affinity at bovine thymus Vitamin D3 receptor relative to 1-alpha,25-Dihydroxyvitamin D3.
T1 sequence (whole entry): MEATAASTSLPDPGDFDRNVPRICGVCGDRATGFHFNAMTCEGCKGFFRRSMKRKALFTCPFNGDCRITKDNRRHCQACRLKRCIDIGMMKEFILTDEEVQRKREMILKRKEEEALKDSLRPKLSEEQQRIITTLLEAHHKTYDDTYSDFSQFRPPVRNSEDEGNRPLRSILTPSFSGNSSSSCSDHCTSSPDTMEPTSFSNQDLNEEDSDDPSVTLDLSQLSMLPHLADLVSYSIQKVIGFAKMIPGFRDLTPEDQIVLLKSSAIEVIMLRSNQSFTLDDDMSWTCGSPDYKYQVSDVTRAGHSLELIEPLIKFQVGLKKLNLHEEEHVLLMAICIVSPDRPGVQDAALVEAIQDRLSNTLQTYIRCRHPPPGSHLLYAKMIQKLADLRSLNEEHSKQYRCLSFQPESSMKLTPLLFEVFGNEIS

[2] = test system: HL-60; assay: In vitro induction of HL-60 cell differentiation.; type: functional, Homo sapiens; design: reference not given here
In short: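 HL-60 differentiation was scored by the NBT reduction method.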

| SMILES | relative binding affinity (RBA) [1] | Potency [2] |
| --- | --- | --- |
| C=C1/C(=C\C=C2/CCC[C@]3(C)[C@@H]([C@@H](C)CCCC(C)(C)O)CC[C@@H]23)C[C@@H](O)[C@H](CCCCO)[C@@H]1O | 183 | 3910 |
| C=C1/C(=C\C=C2/CCC[C@]3(C)[C@@H]([C@H](C)CCCC(C)(C)O)CC[C@@H]23)C[C@@H](O)C[C@@H]1O [CALCITRIOL] | 100 | 100 |
| C=C1/C(=C\C=C2/CCC[C@]3(C)[C@@H]([C@@H](C)CCCC(C)(C)O)CC[C@@H]23)C[C@@H](O)[C@H](CCCC)[C@@H]1O | 33 | 2300 |
| C=C1/C(=C\C=C2/CCC[C@]3(C)[C@@H]([C@@H](C)CCCC(C)(C)O)CC[C@@H]23)C[C@@H](O)[C@H](C)[C@@H]1O | 1200 | 9688 |
| C=C1/C(=C\C=C2/CCC[C@]3(C)[C@@H]([C@H](C)CCCC(C)(C)O)CC[C@@H]23)C[C@@H](O)[C@H](CO)[C@@H]1O | 20 | 10 |
| C=C1/C(=C\C=C2/CCC[C@]3(C)[C@@H]([C@@H](C)CCCC(C)(C)O)CC[C@@H]23)C[C@@H](O)[C@H](CO)[C@@H]1O | 190 | 570 |
| C=C1/C(=C\C=C2/CCC[C@]3(C)[C@@H]([C@H](C)CCCC(C)(C)O)CC[C@@H]23)C[C@@H](O)[C@H](CCO)[C@@H]1O | 70 | 86 |
| C=C1/C(=C\C=C2/CCC[C@]3(C)[C@@H]([C@@H](C)CCCC(C)(C)O)CC[C@@H]23)C[C@@H](O)[C@H](CC)[C@@H]1O | 150 | 4200 |
| C=C1/C(=C\C=C2/CCC[C@]3(C)[C@@H]([C@H](C)CCCC(C)(C)O)CC[C@@H]23)C[C@@H](O)[C@H](CCC)[C@@H]1O | 20 | 44 |
| C=C1/C(=C\C=C2/CCC[C@]3(C)[C@@H]([C@@H](C)CCCC(C)(C)O)CC[C@@H]23)C[C@@H](O)[C@H](CCO)[C@@H]1O | 320 | 4030 |
| C=C1/C(=C\C=C2/CCC[C@]3(C)[C@@H]([C@@H](C)CCCC(C)(C)O)CC[C@@H]23)C[C@@H](O)C[C@@H]1O | 400 | 3571 |
| C=C1/C(=C\C=C2/CCC[C@]3(C)[C@@H]([C@@H](C)CCCC(C)(C)O)CC[C@@H]23)C[C@@H](O)[C@H](CCC)[C@@H]1O | 119 | 1750 |
| C=C1/C(=C\C=C2/CCC[C@]3(C)[C@@H]([C@H](C)CCCC(C)(C)O)CC[C@@H]23)C[C@@H](O)[C@H](CCCCO)[C@@H]1O | 120 | 460 |
| C=C1/C(=C\C=C2/CCC[C@]3(C)[C@@H]([C@H](C)CCCC(C)(C)O)CC[C@@H]23)C[C@@H](O)[C@H](CC)[C@@H]1O | 40 | 106 |
| C=C1/C(=C\C=C2/CCC[C@]3(C)[C@@H]([C@H](C)CCCC(C)(C)O)CC[C@@H]23)C[C@@H](O)[C@H](C)[C@@H]1O | 400 | 258 |
| C=C1/C(=C\C=C2/CCC[C@]3(C)[C@@H]([C@H](C)CCCC(C)(C)O)CC[C@@H]23)C[C@@H](O)[C@H](CCCC)[C@@H]1O | 8 | 74 |
| C=C1/C(=C\C=C2/CCC[C@]3(C)[C@@H]([C@@H](C)CCCC(C)(C)O)CC[C@@H]23)C[C@@H](O)[C@H](CCCO)[C@@H]1O | 370 | 4900 |
| C=C1/C(=C\C=C2/CCC[C@]3(C)[C@@H]([C@H](C)CCCC(C)(C)O)CC[C@@H]23)C[C@@H](O)[C@H](CCCO)[C@@H]1O | 300 | 240 |
